Experimental data: ChEMBL document CHEMBL1764968, “Structural simplification of bioactive natural products with multicomponent synthesis. 3. Fused uracil-containing heterocycles as novel topoisomerase-targeting agents” (2011)
Calls of active or inactive are those of the source. The calls are words filed in the database; no cut-off is given here.

Experiments:
HeLa = assay: Cytotoxicity against human HeLa cells after 72 hrs by MTT assay; format: functional
Outline: (§1)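 Cells plated 24 h in 96-well plates at 10,000–40,000 cells/mL depending on line. U373 grown in MEM, other lines in RPMI, both with 5% heat-inactivated FCS. Cells exposed to compounds (or none, control) for 72 h. MTT reduction to formazan read at 570 nm against 630 nm reference. Sextuplicate per condition.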

Jurkat = assay: Cytotoxicity against human Jurkat cells after 72 hrs by MTT assay; format: functional; outline: as §1
MCF7 = assay: Cytotoxicity against human MCF7 cells after 72 hrs by MTT assay; format: functional; conditions: MCF7, 72 h; outline: as §1
A549 = assay: Cytotoxicity against human A549 cells after 72 hrs by MTT assay; format: functional; conditions: A549, 72 h; outline: as §1
LoVo = assay: Cytotoxicity against human LoVo cells after 72 hrs by MTT assay; format: functional; outline: as §1
[1] = Cytotoxicity against human U373 cells after 72 hrs by MTT assay; format: functional, U-373MG ATCC; conditions: U373 MG; outline: as §1
SK-MEL = assay: Cytotoxicity against human SK-MEL cells after 72 hrs by MTT assay; format: functional; outline: as §1
PC-3 = assay: Cytotoxicity against human PC3 cells after 72 hrs by MTT assay; format: functional; conditions: PC-3, 72 h; outline: as §1
U-373MG ATCC = assay: Cytostatic activity against human U373 cells assessed as morphological changes after 72 hrs by phase contrast microscopy; format: functional, cell-based
[2] = biological target: T1, DNA topoisomerase 1 (Homo sapiens) (UniProt P11387); assay: Effect on human DNA topoisomerase 1-mediated supercoiled pGEM1 plasmid DNA cleavage complex stabilization at up to 100 uM by agarose gel electrophoresis
T1 sequence (whole entry): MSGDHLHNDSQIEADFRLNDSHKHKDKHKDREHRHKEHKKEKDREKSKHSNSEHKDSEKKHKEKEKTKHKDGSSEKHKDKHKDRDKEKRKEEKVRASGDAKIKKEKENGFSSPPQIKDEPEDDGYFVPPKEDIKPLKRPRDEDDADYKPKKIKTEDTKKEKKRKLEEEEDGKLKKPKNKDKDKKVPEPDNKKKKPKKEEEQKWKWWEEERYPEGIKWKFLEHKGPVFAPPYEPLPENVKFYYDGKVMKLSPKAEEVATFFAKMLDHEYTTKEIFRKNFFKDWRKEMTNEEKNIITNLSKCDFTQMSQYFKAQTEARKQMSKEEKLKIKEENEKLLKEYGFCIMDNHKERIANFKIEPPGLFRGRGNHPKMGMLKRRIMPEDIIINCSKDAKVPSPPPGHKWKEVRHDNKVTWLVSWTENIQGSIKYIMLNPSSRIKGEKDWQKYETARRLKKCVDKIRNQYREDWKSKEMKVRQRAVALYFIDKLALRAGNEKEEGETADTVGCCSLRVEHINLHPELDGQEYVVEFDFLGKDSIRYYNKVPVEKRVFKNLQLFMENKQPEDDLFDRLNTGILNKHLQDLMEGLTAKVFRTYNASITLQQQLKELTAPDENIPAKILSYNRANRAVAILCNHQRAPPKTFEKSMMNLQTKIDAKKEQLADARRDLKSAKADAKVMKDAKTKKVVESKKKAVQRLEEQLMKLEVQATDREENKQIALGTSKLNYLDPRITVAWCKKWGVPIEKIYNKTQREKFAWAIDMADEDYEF

Row | Activity [2] | Structure (SMILES) | GI50 (HeLa) | GI50 (Jurkat) | GI50 (MCF7) | GI50 (A549) | GI50 (LoVo) | GI50 [1] | GI50 (SK-MEL) | GI50 (PC-3) | Activity (U-373MG ATCC)
1 | – | CC(C)c1ccc(C2C3=C(Nc4[nH]c(=O)[nH]c(=O)c42)c2ccccc2C3=O)cc1 (configuration not stated) | 5800 nM | 960 nM | 9100 nM | > 10000 nM | – | – | – | – | –
2 | – | O=C1C2=C(Nc3[nH]c(=O)[nH]c(=O)c3C2c2ccc(Cl)cc2Cl)c2ccccc21 (configuration not stated) | 950 nM | 760 nM | 7000 nM | 7400 nM | 1400 nM | 4200 nM | 3900 nM | 2400 nM | –
3 | – | O=C1C2=C(Nc3[nH]c(=O)[nH]c(=O)c3C2c2ccc3c(c2)OCCO3)c2ccccc21 (configuration not stated) | 5400 nM | 6900 nM | 8400 nM | 7800 nM | – | – | – | – | –
4 | – | O=C1C2=C(Nc3[nH]c(=O)[nH]c(=O)c3C2c2ccc(F)c(Br)c2)c2ccccc21 (configuration not stated) | 5400 nM | 990 nM | 5500 nM | 5600 nM | – | – | – | – | –
5 | – | O=C1C2=C(Nc3[nH]c(=O)[nH]c(=O)c3C2c2ccnc3ccccc23)c2ccccc21 (configuration not stated) | 5600 nM | 8200 nM | 9400 nM | 8600 nM | – | – | – | – | –
6 | – | O=C1c2ccccc2-c2nc3[nH]c(=O)[nH]c(=O)c3c(-c3ccc(Cl)cc3Cl)c21 | 890 nM | 810 nM | 7400 nM | 7800 nM | 2900 nM | 4200 nM | 3500 nM | 2800 nM | –
7 | inactive | Cc1ccc(C2C3=C(Nc4[nH]c(=O)[nH]c(=O)c42)c2ccccc2C3=O)cc1C (configuration not stated) | 780 nM | 190 nM | 340 nM | 290 nM | 490 nM | 430 nM | 960 nM | 4200 nM | Active
8 | – | O=C1c2ccccc2-c2nc3[nH]c(=O)[nH]c(=O)c3c(-c3ccc(F)c(Br)c3)c21 | 5600 nM | 980 nM | 5500 nM | 2800 nM | – | – | – | – | –
9 | – | O=C1C2=C(Nc3[nH]c(=O)[nH]c(=O)c3C2c2ccc(F)cc2)c2ccccc21 (configuration not stated) | > 10000 nM | > 10000 nM | > 10000 nM | > 10000 nM | 4600 nM | 5600 nM | 10000 nM | 4000 nM | –
10 | – | COc1ccc(C2C3=C(Nc4[nH]c(=O)[nH]c(=O)c42)c2ccccc2C3=O)c(OC)c1OC (configuration not stated) | 350 nM | 490 nM | 480 nM | 540 nM | 220 nM | 260 nM | 400 nM | > 10000 nM | –
11 | – | COc1cc(C2C3=C(Nc4[nH]c(=O)[nH]c(=O)c42)c2ccccc2C3=O)cc(Br)c1OC (configuration not stated) | 3800 nM | 200 nM | 780 nM | 480 nM | 380 nM | 370 nM | 480 nM | > 10000 nM | –
12 | – | Cc1ccc(-c2c3c(nc4[nH]c(=O)[nH]c(=O)c24)-c2ccccc2C3=O)cc1 | 6400 nM | 1100 nM | 6400 nM | 5800 nM | – | – | – | – | –
13 | – | O=C1c2ccccc2-c2nc3[nH]c(=O)[nH]c(=O)c3c(-c3ccc(C(F)(F)F)cc3)c21 | 3800 nM | 960 nM | 5600 nM | 7800 nM | – | – | – | – | –
14 | – | CCOc1ccc(-c2c3c(nc4[nH]c(=O)[nH]c(=O)c24)-c2ccccc2C3=O)cc1 | 5300 nM | 760 nM | 5600 nM | 6000 nM | – | – | – | – | –
15 | – | CC[C@@]1(O)C(=O)OCc2c1cc1n(c2=O)Cc2cc3ccccc3nc2-1 [CAMPTOTHECIN] | 1300 nM | 90 nM | 6000 nM | 200 nM | 8 nM | 33 nM | 47 nM | 480 nM | –
16 | – | COc1ccc(-c2c3c(nc4[nH]c(=O)[nH]c(=O)c24)-c2ccccc2C3=O)cc1 | 5500 nM | 960 nM | 2400 nM | > 10000 nM | 870 nM | 2400 nM | 4700 nM | 880 nM | –
17 | – | O=C1c2ccccc2-c2nc3[nH]c(=O)[nH]c(=O)c3c(-c3ccnc4ccccc34)c21 | 7600 nM | 8200 nM | 9500 nM | > 10000 nM | – | – | – | – | –

Row | Activity [2] | Structure (SMILES) | GI50 (HeLa) | GI50 (Jurkat) | GI50 (MCF7) | GI50 (A549) | GI50 (LoVo) | GI50 [1] | GI50 (SK-MEL) | GI50 (PC-3) | Activity (U-373MG ATCC)
18 | – | O=C1c2ccccc2-c2nc3[nH]c(=O)[nH]c(=O)c3c(-c3ccc(Cl)c(Cl)c3)c21 | 350 nM | 230 nM | 740 nM | 120 nM | 70 nM | 80 nM | 80 nM | > 10000 nM | –
19 | – | COc1ccc(C2C3=C(Nc4[nH]c(=O)[nH]c(=O)c42)c2ccccc2C3=O)cc1OC (configuration not stated) | 600 nM | 400 nM | 690 nM | 4800 nM | 800 nM | 700 nM | 860 nM | > 10000 nM | –
20 | – | O=C1C2=C(Nc3[nH]c(=O)[nH]c(=O)c3C2c2ccc(Cl)c(Cl)c2)c2ccccc21 (configuration not stated) | 5800 nM | 350 nM | 800 nM | 590 nM | 460 nM | 420 nM | 500 nM | 6200 nM | –
21 | – | O=C1C2=C(Nc3[nH]c(=O)[nH]c(=O)c3C2c2ccc(C(F)(F)F)cc2)c2ccccc21 (configuration not stated) | 5600 nM | 2200 nM | 1500 nM | 5200 nM | – | – | – | – | –
22 | – | COc1cc(-c2c3c(nc4[nH]c(=O)[nH]c(=O)c24)-c2ccccc2C3=O)cc(Br)c1OC | 340 nM | 170 nM | 950 nM | 310 nM | 350 nM | 600 nM | 470 nM | > 10000 nM | –
23 | – | O=C1c2ccccc2-c2nc3[nH]c(=O)[nH]c(=O)c3c(-c3ccc(F)cc3)c21 | > 10000 nM | 7400 nM | > 10000 nM | > 10000 nM | 3500 nM | 8700 nM | 10000 nM | 9000 nM | –
24 | – | O=C1c2ccccc2-c2nc3[nH]c(=O)[nH]c(=O)c3cc21 | > 10000 nM | > 10000 nM | > 10000 nM | > 10000 nM | 9500 nM | 7500 nM | 10000 nM | > 10000 nM | –
25 | – | CCOc1ccc(C2C3=C(Nc4[nH]c(=O)[nH]c(=O)c42)c2ccccc2C3=O)cc1 (configuration not stated) | 7400 nM | 910 nM | 6600 nM | 5800 nM | – | – | – | – | –
26 | – | COc1ccc(-c2c3c(nc4[nH]c(=O)[nH]c(=O)c24)-c2ccccc2C3=O)cc1OC | 530 nM | 220 nM | 750 nM | 830 nM | 440 nM | 600 nM | 470 nM | > 10000 nM | –
27 | – | CC(C)c1ccc(-c2c3c(nc4[nH]c(=O)[nH]c(=O)c24)-c2ccccc2C3=O)cc1 | 850 nM | 490 nM | 6900 nM | 8200 nM | – | – | – | – | –
28 | – | COc1ccc(-c2c3c(nc4[nH]c(=O)[nH]c(=O)c24)-c2ccccc2C3=O)c(OC)c1OC | 310 nM | 470 nM | 470 nM | 260 nM | 350 nM | 360 nM | 430 nM | 900 nM | –
29 | – | O=C1c2ccccc2-c2nc3[nH]c(=O)[nH]c(=O)c3c(-c3ccc(OC(F)(F)F)cc3)c21 | 5800 nM | 950 nM | 6600 nM | 8000 nM | – | – | – | – | –
30 | – | O=C1c2ccccc2-c2nc3[nH]c(=O)[nH]c(=O)c3c(-c3ccc4c(c3)OCCO4)c21 | 8800 nM | 5500 nM | 8500 nM | 7500 nM | – | – | – | – | –
31 | – | Cc1ccc(C2C3=C(Nc4[nH]c(=O)[nH]c(=O)c42)c2ccccc2C3=O)cc1 (configuration not stated) | 8600 nM | 5600 nM | 7600 nM | 5900 nM | – | – | – | – | –
32 | – | COc1ccc(C2C3=C(Nc4[nH]c(=O)[nH]c(=O)c42)c2ccccc2C3=O)cc1 (configuration not stated) | 6900 nM | 870 nM | 3600 nM | 9200 nM | 2200 nM | 4100 nM | 4800 nM | 3000 nM | –
33 | – | O=C1C2=C(Nc3[nH]c(=O)[nH]c(=O)c3C2c2ccc(OC(F)(F)F)cc2)c2ccccc21 (configuration not stated) | 5600 nM | 960 nM | 5800 nM | 5700 nM | – | – | – | – | –
